Laboratory results taken from ChEMBL document CHEMBL4428066, “Small Molecule Reversible Inhibitors of Bruton's Tyrosine Kinase (BTK): Structure-Activity Relationships Leading to the Identification of 7-(2-Hydroxypropan-2-yl)-4-[2-methyl-3-(4-oxo-3,4-dihydroquinazolin-3-yl)phenyl]-9H-carbazole-1-carboxamide (BMS-935177)” (J Med Chem, 2016).
pIC50: −log10 of the molar value. Active and inactive are the calls of the source. No cut-off for these calls is given here.

Tests used:
[1] = Cmax in Balb/C mouse at 10 mg/kg, po; assay type: ADME, organism-based; set-up: dose 10 mg/kg, route oral; settings: in vivo
Method in brief: (§1)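 Male Balb/C mice dosed orally once at 10 mg/kg in PEG300/TPGS/ethanol (90/5/5 v/v/v).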

[2] = AUC (0 to 24 hrs) in Balb/C mouse at 10 mg/kg, po; assay type: ADME, organism-based; set-up: time < 24 hr, dose 10 mg/kg, route oral; settings: in vivo; method in brief: as §1
Homo sapiens = organism: Homo sapiens; assay: Selectivity ratio of IC50 for GST-tagged human recombinant LCK using FITC-AHAEGIYLFKKK-NH2 as substrate to IC50 for His-tagged full length human recombinant BTK expressed in baculovirus
Method in brief: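 Fold selectivity is the LCK enzyme IC50 divided by the BTK enzyme IC50. The footnotes give each IC50 as the mean of three (or at least three) determinations, with some as single determinations.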

[3] = biological target: T1, Tyrosine-protein kinase BTK (Homo sapiens, UniProt Q06187); assay: Inhibition of BTK in human RamosB cells assessed as suppression of BCR/anti-IgM stimulated calcium flux pre-incubated for 1 hr followed by BCR/anti-IgM stimulation; assay type: cell-based
[4] = biological target: T1, Tyrosine-protein kinase BTK; assay: Inhibition of His-tagged full length human recombinant BTK expressed in baculovirus using fluoresceinated peptide substrate after 60 mins by fluorescent electrophoretic separation
Mus musculus = assay: Decrease in anti-KLH IgM titers in chronic Balb/C mouse KLH antibody response model at 30 mg/kg, po administered through oral gavage after 14 days by ELISA; assay type: functional, organism-based; settings: in the assay text read “IgG” for “IgM”
Method in brief: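 Chronic KLH challenge model in mice with compound given by mouth. Anti-KLH IgM appears in the first week after challenge. Switching to IgG anti-KLH is evident by day 14.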

[5] = Stability in mouse liver microsomes; assay type: ADME, Microsome
[6] = Permeability of the compound at pH 7 by PAMPA; assay type: ADME; settings: for Papp: read-out: permeability
[7] = Drug metabolism in rat liver microsomes assessed as aniline metabolite formation; assay type: ADME, Microsome
Method in brief: (§2)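 Compounds were incubated with human or rat liver microsomes. Metabolites were profiled for hydrolysis to the aniline and, where applicable, for N-dealkylation giving the bis-aniline.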

[8] = Drug metabolism in human liver microsomes assessed as aniline metabolite formation; assay type: ADME, Microsome; method in brief: as §2
[9] = Toxicity in mouse administered orally as multiple day dosing schedule; settings: in vivo, po
[10] = Drug metabolism in rat liver microsomes assessed as bis-aniline metabolite formation; assay type: ADME, Microsome; method in brief: as §2
[11] = Drug metabolism in human liver microsomes assessed as bis-aniline metabolite formation; assay type: ADME, Microsome; method in brief: as §2

T1 sequence (Q06187 whole entry): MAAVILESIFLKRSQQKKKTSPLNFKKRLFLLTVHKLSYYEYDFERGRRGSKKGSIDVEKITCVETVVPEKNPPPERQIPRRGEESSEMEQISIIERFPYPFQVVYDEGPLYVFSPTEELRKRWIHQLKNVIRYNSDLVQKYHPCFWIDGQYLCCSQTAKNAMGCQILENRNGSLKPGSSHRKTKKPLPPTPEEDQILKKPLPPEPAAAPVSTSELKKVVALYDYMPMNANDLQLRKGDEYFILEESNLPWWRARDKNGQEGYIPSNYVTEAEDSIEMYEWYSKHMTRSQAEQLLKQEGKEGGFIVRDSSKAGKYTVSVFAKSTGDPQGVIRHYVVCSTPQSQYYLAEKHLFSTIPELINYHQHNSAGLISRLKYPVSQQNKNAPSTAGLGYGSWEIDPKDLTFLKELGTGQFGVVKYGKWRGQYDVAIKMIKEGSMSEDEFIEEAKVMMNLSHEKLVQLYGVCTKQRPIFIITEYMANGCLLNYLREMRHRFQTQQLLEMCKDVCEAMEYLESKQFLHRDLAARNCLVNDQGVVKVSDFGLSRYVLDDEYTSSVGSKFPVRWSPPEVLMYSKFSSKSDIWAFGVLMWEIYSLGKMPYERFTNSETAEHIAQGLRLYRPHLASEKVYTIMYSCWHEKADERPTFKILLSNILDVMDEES

SMILES | Cmax [1] [µM] | AUC(0-t) at 24 h [2] [µM·h] | Ratio IC50 (Homo sapiens) | pIC50 [3] | pIC50 [4] | Activity (Mus musculus) | Stability [5] | Papp [6] [×10⁻⁶ cm/s] | Drug metabolism [7] | Drug metabolism [8] | Activity [9] | permeability [6] | Drug metabolism [10] | Drug metabolism [11]
CC(C)(O)c1ccc2c(c1)[nH]c1c(C(N)=O)ccc(-c3cccc(-n4cnc5ccccc5c4=O)c3F)c12 | 2.1 | 19 |  |  |  |  |  |  |  |  |  |  |  | 
Cc1c(-c2ccc(C(N)=O)c3[nH]c4cc(CO)ccc4c23)cccc1-n1cnc2ccccc2c1=O | 4.65 | 14 | 146 | 7.66 | 8.52 |  |  |  |  |  |  |  |  | 
Cc1c(-c2ccc(C(N)=O)c3[nH]c4cc(C(C)(C)O)ccc4c23)cccc1-n1cnc2cc(F)ccc2c1=O | 8.06 | 120 | 89 | 7.62 | 8.70 |  |  |  |  |  |  |  |  | 
Cc1c(-c2ccc(C(N)=O)c3[nH]c4cc(C(C)(C)O)ccc4c23)cccc1N1Cc2ccc(F)cc2C1=O | 4.41 | 41 | 48 | 7.32 | 8.70 | inactive | Stable |  |  |  |  |  |  | 
Cc1c(-c2ccc(C(N)=O)c3[nH]c4cc(C(=O)N5CCN(C)CC5)ccc4c23)cccc1N1Cc2ccccc2C1=O | 0.178 | 0.3 | 14 | 6.62 | 8.30 |  |  |  |  |  |  |  |  | 
Cc1c(-c2ccc(C(N)=O)c3[nH]c4cc(C(C)(C)O)ccc4c23)cccc1-n1cnc2ccc(F)cc2c1=O | 9.77 | 113 | 52 | 7.40 | 8.15 |  |  |  |  |  |  |  |  | 
Cc1c(-c2ccc(C(N)=O)c3[nH]c4cc(C(C)(C)O)ccc4c23)cccc1-n1cnc2cccc(F)c2c1=O | 6.74 | 58 | 61 | 7.74 | 8.30 |  |  |  |  |  |  |  |  | 
Cc1c(-c2ccc(C(N)=O)c3[nH]c4cc(C(C)(C)O)ccc4c23)cccc1N1CCc2ccccc2C1=O |  |  | 33 | 7.59 | 8.52 |  |  |  |  |  |  |  |  | 
Cc1c(-c2ccc(C(N)=O)c3[nH]c4cc(C(C)(C)O)ccc4c23)cccc1N1Cc2ccccc2C1=O |  |  | 25 | 6.81 | 8.30 |  |  |  |  |  |  |  |  | 
Cc1c(NC(=O)c2ccc(F)cc2)cccc1-c1ccc(C(N)=O)c2[nH]c3cc(C(=O)N4CCN(C)CC4)ccc3c12 | 0.09 | 0.4 | 15 |  | 8.30 |  |  | 14.7 |  |  |  |  |  | 
Cc1c(-c2ccc(C(N)=O)c3[nH]c4cc(C(C)(C)O)ccc4c23)cccc1-n1ccc2ccccc2c1=O |  |  | 44 | 6.84 | 8.30 |  |  |  |  |  |  |  |  | 
Cc1c(NC(=O)c2ccc(F)cn2)cccc1-c1ccc(C(N)=O)c2[nH]c3cc(C(=O)N4CCN(C)CC4)ccc3c12 | 1.57 | 5 | 9 |  | 8.05 |  |  | 58.7 | Metabolite_Detected | Metabolite_Detected |  |  |  | 
Cc1c(-c2ccc(C(N)=O)c3[nH]c4cc(C(C)(C)O)ccc4c23)cccc1-n1cnc2c(F)cccc2c1=O | 6.85 | 63 | 88 | 7.47 | 8.70 |  |  |  |  |  |  |  |  | 
Cc1c(NC(=O)c2ccc(F)cc2)cccc1-c1ccc(C(N)=O)c2[nH]c3cc(NC(C)C)ccc3c12 | 7.96 | 36 | 61 |  | 7.96 |  |  |  | Metabolite_Detected | Metabolite_Detected | Toxic | Impermeable | Metabolite_Detected | Metabolite_Detected
